ChEMBL document CHEMBL3124843, “Synthesis, cytostatic, antimicrobial, and anti-HCV activity of 6-substituted 7-(het)aryl-7-deazapurine ribonucleosides” (J Med Chem, 2014)
pEC50, pIC50: −log10 of the molar value. Active and inactive are the calls of the source. No rule for the calls is given here.

Experiments:
Hepatitis C virus [1] = assay: Antiviral activity against Hepatitis C virus subtype 1b infected in human HuH7 cells; format: functional, organism-based, Hepacivirus hominis; conditions: genotype 1b, Huh-7
Candida tropicalis = assay: Antifungal activity against Candida tropicalis after 48 hrs; format: functional, organism-based
Escherichia coli [2] = assay: Antibacterial activity against multi-resistant Escherichia coli C/16702 after 24 hrs; format: functional, organism-based
[3] = Cytotoxicity against human HuH7 cells infected with Hepatitis C virus subtype 1b; format: cell-based, Huh-7
Enterococcus faecalis = assay: Antibacterial activity against Enterococcus faecalis CCM 4224 after 24 hrs; format: functional, organism-based
Candida parapsilosis = assay: Antifungal activity against Candida parapsilosis after 48 hrs; format: functional, organism-based
[4] = Antiproliferative activity against human HeLaS3 cells after 72 hrs by XTT assay; format: functional, cell-based; conditions: HeLa S3, 72 h
Outline: (§1)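 Antiproliferative test on HL-60 promyelocytic leukemia and HeLa S3 cervical carcinoma cells growing in liquid suspension.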

HepG2 = assay: Antiproliferative activity against human HepG2 cells after 72 hrs by XTT assay; format: functional, cell-based; conditions: HepG2, 72 h
BJ = assay: Cytostatic activity against human BJ cells after 72 hrs by MTT assay; format: ADME, cell-based
Outline: (§2)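 IC50 is the concentration that cuts cell growth by 50%, read by quantitative metabolic MTT staining after a 3-day treatment. The resistant sublines were made by raising the concentration of the cytotoxic drug step by step. CEM-DNR-bulk (daunorubicin-selected) stably overexpresses mrp-1. K562-TAX (paclitaxel-selected) expresses only mdr-1. HCT116p53−/− carries null p53 alleles. BJ and MRC-5 are nonmalignant fibroblasts.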

A549 = assay: Cytostatic activity against human A549 cells after 72 hrs by MTT assay; format: functional, cell-based; conditions: A549, 72 h; outline: as §2
HCT-116 [5] = assay: Cytostatic activity against p53-deficient human HCT116 cells after 72 hrs by MTT assay; format: functional, cell-based; conditions: HCT-116, 72 h; outline: as §2
Escherichia coli [6] = assay: Antibacterial activity against Escherichia coli CCM 3954 after 24 hrs; format: functional, organism-based
Staphylococcus aureus [7] = assay: Antibacterial activity against methicillin-resistant Staphylococcus aureus MRSA 4591 after 24 hrs; format: functional, organism-based
HCT-116 [8] = assay: Cytostatic activity against human HCT116 cells after 72 hrs by MTT assay; format: functional, cell-based; conditions: HCT-116, 72 h; outline: as §2
HL-60 = assay: Antiproliferative activity against human HL60 cells after 72 hrs by XTT assay; format: functional, cell-based; conditions: HL-60, 72 h; outline: as §1
[9] = system: Staphylococcus haemolyticus; assay: Antibacterial activity against methicillin-resistant Staphylococcus haemolyticus A/16568 after 24 hrs; format: functional, organism-based
[10] = Cytotoxicity against human HuH7 cells infected with Hepatitis C virus subtype 2a; format: cell-based, Huh-7
CCRF-CEM = assay: Cytostatic activity against human CCRF-CEM cells after 72 hrs by MTT assay; format: functional, cell-based; outline: as §2
K562 [11] = assay: Cytostatic activity against paclitaxel-resistant human K562 cells after 72 hrs by MTT assay; format: functional, cell-based; conditions: K562, 72 h; outline: as §2
Staphylococcus aureus [12] = assay: Antibacterial activity against Staphylococcus aureus CCM 3953 after 24 hrs; format: functional, organism-based
Pseudomonas aeruginosa [13] = assay: Antibacterial activity against Pseudomonas aeruginosa CCM 3955 after 24 hrs; format: functional, organism-based
Hepatitis C virus [14] = assay: Antiviral activity against Hepatitis C virus subtype 2a infected in human HuH7 cells; format: functional, organism-based, Hepacivirus hominis; conditions: genotype 2a, Huh-7
MRC5 = assay: Cytostatic activity against human MRC5 cells after 72 hrs by MTT assay; format: ADME, cell-based; conditions: MRC5, 72 h; outline: as §2
Pseudomonas aeruginosa [15] = assay: Antibacterial activity against multi-resistant Pseudomonas aeruginosa A/16575 after 24 hrs; format: functional, organism-based
Pichia kudriavzevii = assay: Antifungal activity against Candida crusei after 48 hrs; format: functional, organism-based
K562 [16] = assay: Cytostatic activity against human K562 cells after 72 hrs by MTT assay; format: functional, cell-based; conditions: K562, 72 h; outline: as §2
[17] = Cytostatic activity against human CEM-DNR-bulk cells after 72 hrs by MTT assay; format: functional, cell-based; outline: as §2
Candida albicans = assay: Antifungal activity against Candida albicans after 48 hrs; format: functional, organism-based

Structure (SMILES)	pEC50 (Hepatitis C virus [1])	Activity (Candida tropicalis)	Activity (Escherichia coli [2])	CC50 [3]	Activity (Enterococcus faecalis)	Activity (Candida parapsilosis)	pIC50 [4]	pIC50 (HepG2)	pIC50 (BJ)	pIC50 (A549)	pIC50 (HCT-116 [5])	Activity (Escherichia coli [6])	Activity (Staphylococcus aureus [7])	pIC50 (HCT-116 [8])	pIC50 (HL-60)	Activity [9]	CC50 [10]	pIC50 (CCRF-CEM)	pIC50 (K562 [11])	Activity (Staphylococcus aureus [12])	further results
C#Cc1cn([C@@H]2O[C@H](CO)[C@@H](O)[C@H]2O)c2ncnc(C)c12	6.64	inactive	inactive	> 44 µM	inactive	inactive	4.83	6.54	7.30	4.72	< 4.70	inactive	inactive	< 4.70	5.95	inactive	> 44 µM	5.25	6.96	inactive	Activity (Pseudomonas aeruginosa [13]): inactive; pEC50 (Hepatitis C virus [14]): 4.67; pIC50 (MRC5): 5.84; Activity (Pseudomonas aeruginosa [15]): inactive; Activity (Pichia kudriavzevii): inactive; pIC50 (K562 [16]): 5.16; pIC50 [17]: 6.80; Activity (Candida albicans): inactive
CSc1ncnc2c1ccn2[C@@H]1O[C@H](CO)[C@@H](O)[C@H]1O	4.52	inactive	inactive	> 44 µM	inactive	inactive	4.92	< 4.70	< 4.00	< 4.70	< 4.70	inactive	inactive	< 4.70	5.14	inactive	> 44 µM	< 4.70	7.00	inactive	Activity (Pseudomonas aeruginosa [13]): inactive; pEC50 (Hepatitis C virus [14]): < 4.36; pIC50 (MRC5): < 4.00; Activity (Pseudomonas aeruginosa [15]): inactive; Activity (Pichia kudriavzevii): inactive; pIC50 (K562 [16]): < 4.70; pIC50 [17]: 5.44; Activity (Candida albicans): inactive
Cc1ncnc2c1c(-c1ccoc1)cn2[C@@H]1O[C@H](CO)[C@@H](O)[C@H]1O	5.35	inactive	inactive	> 44 µM	inactive	inactive	< 4.70	5.27	4.05	< 4.70	< 4.70	inactive	inactive	< 4.70	< 4.82	inactive	> 44 µM	< 4.70	< 4.70	inactive	Activity (Pseudomonas aeruginosa [13]): inactive; pEC50 (Hepatitis C virus [14]): < 4.36; pIC50 (MRC5): 4.01; Activity (Pseudomonas aeruginosa [15]): inactive; Activity (Pichia kudriavzevii): inactive; pIC50 (K562 [16]): < 4.70; pIC50 [17]: < 4.70; Activity (Candida albicans): inactive
CSc1ncnc2c1c(-c1ccsc1)cn2[C@@H]1O[C@H](CO)[C@@H](O)[C@H]1O	4.96	inactive	inactive	> 44 µM	inactive	inactive	< 4.70	< 4.82	4.02	< 4.70	< 4.70	inactive	inactive	< 4.70	5.34	inactive	> 44 µM	< 4.70	< 4.70	inactive	Activity (Pseudomonas aeruginosa [13]): inactive; pEC50 (Hepatitis C virus [14]): < 4.36; pIC50 (MRC5): < 4.00; Activity (Pseudomonas aeruginosa [15]): inactive; Activity (Pichia kudriavzevii): inactive; pIC50 (K562 [16]): 6.35; pIC50 [17]: < 4.70; Activity (Candida albicans): inactive
CSc1ncnc2c1c(-c1ccoc1)cn2[C@@H]1O[C@H](CO)[C@@H](O)[C@H]1O	5.33	inactive	inactive	> 44 µM	inactive	inactive	5.27	< 4.82	4.01	6.55	7.00	inactive	inactive	7.40	6.44	inactive	> 44 µM	4.85	5.49	inactive	Activity (Pseudomonas aeruginosa [13]): inactive; pEC50 (Hepatitis C virus [14]): < 4.36; pIC50 (MRC5): < 4.00; Activity (Pseudomonas aeruginosa [15]): inactive; Activity (Pichia kudriavzevii): inactive; pIC50 (K562 [16]): 7.22; pIC50 [17]: < 4.70; Activity (Candida albicans): inactive
Nc1nc2c(c(-c3ccco3)cn2[C@@H]2O[C@H](CO)[C@@H](O)[C@H]2O)c(=O)[nH]1	< 4.36	inactive	inactive	> 44 µM	inactive	inactive	< 4.70	< 4.70	< 4.00	< 4.70	< 4.70	inactive	inactive	< 4.70	< 4.70	inactive	> 44 µM	< 4.70	< 4.70	inactive	Activity (Pseudomonas aeruginosa [13]): inactive; pEC50 (Hepatitis C virus [14]): < 4.36; pIC50 (MRC5): < 4.00; Activity (Pseudomonas aeruginosa [15]): inactive; Activity (Pichia kudriavzevii): inactive; pIC50 (K562 [16]): < 4.70; pIC50 [17]: < 4.70; Activity (Candida albicans): inactive
O=c1[nH]cnc2c1c(-c1cc3ccccc3o1)cn2[C@@H]1O[C@H](CO)[C@@H](O)[C@H]1O	5.14	inactive	inactive	> 44 µM	inactive	inactive	< 4.70	< 4.70	4.20	< 4.70	< 4.70	inactive	inactive	< 4.70	< 4.70	inactive	> 44 µM	< 4.70	< 4.70	inactive	Activity (Pseudomonas aeruginosa [13]): inactive; pEC50 (Hepatitis C virus [14]): 4.76; pIC50 (MRC5): < 4.00; Activity (Pseudomonas aeruginosa [15]): inactive; Activity (Pichia kudriavzevii): inactive; pIC50 (K562 [16]): < 4.70; pIC50 [17]: < 4.70; Activity (Candida albicans): inactive
COc1ncnc2c1c(-c1ccccc1)cn2[C@@H]1O[C@H](CO)[C@@H](O)[C@H]1O	4.68	inactive	inactive	> 44 µM	inactive	inactive	< 4.70	< 4.70	< 4.00	< 4.70	< 4.70	inactive	inactive	< 4.70	< 4.70	inactive	> 44 µM	< 4.70	< 4.70	inactive	Activity (Pseudomonas aeruginosa [13]): inactive; pEC50 (Hepatitis C virus [14]): < 4.36; pIC50 (MRC5): < 4.00; Activity (Pseudomonas aeruginosa [15]): inactive; Activity (Pichia kudriavzevii): inactive; pIC50 (K562 [16]): < 4.70; pIC50 [17]: < 4.70; Activity (Candida albicans): inactive
Nc1nc2c(c(-c3cc4ccccc4o3)cn2[C@@H]2O[C@H](CO)[C@@H](O)[C@H]2O)c(=O)[nH]1	< 4.36	inactive	inactive	> 44 µM	inactive	inactive	< 4.70	< 4.70	< 4.00	< 4.00	< 4.00	inactive	inactive	< 4.00	< 4.70	inactive	> 44 µM	< 4.70	< 4.70	inactive	Activity (Pseudomonas aeruginosa [13]): inactive; pEC50 (Hepatitis C virus [14]): < 4.36; pIC50 (MRC5): < 4.00; Activity (Pseudomonas aeruginosa [15]): inactive; Activity (Pichia kudriavzevii): inactive; pIC50 (K562 [16]): < 4.70; pIC50 [17]: < 4.70; Activity (Candida albicans): inactive
